PAFAH1B3 inh – PAFAH1B3 (human) inhibition; inhibition, % at 3.39 µM; recombinant PAFAH1B3, FP-rhodamine probe, fluorescence polarization; 340,000 compounds, 0.28% hits; Q15102;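 active = inhibition above the screen-wide average of all tested compounds plus 3 SD, cut at about 25% in these data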;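 note: 0% = enzyme with DMSO only and 100% = wells lacking PAFAH1B3 protein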
Target sequence (Q15102 whole entry, looked up): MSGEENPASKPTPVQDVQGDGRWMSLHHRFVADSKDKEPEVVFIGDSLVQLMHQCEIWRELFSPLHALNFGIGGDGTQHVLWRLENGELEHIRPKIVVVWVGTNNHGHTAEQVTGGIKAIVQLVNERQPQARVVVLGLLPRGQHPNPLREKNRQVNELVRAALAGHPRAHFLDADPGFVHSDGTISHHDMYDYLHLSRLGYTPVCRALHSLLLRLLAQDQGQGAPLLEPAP
TDP2 absorb – blocks human TDP2 phosphodiesterase activity | 370,000 compounds, 0.34% hits | O95551 | inhibition, % at 12.8 µM | recombinant TDP2, T5PNP hydrolysis, p-nitrophenol absorbance 415 nm;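 active = inhibition above the mean of all tested compounds plus 3 SD, set per campaign, cut at about 25% in these data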;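 note: 0% = DMSO with enzyme and 100% = buffer with substrate but no TDP2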
Target sequence (O95551 whole entry, looked up): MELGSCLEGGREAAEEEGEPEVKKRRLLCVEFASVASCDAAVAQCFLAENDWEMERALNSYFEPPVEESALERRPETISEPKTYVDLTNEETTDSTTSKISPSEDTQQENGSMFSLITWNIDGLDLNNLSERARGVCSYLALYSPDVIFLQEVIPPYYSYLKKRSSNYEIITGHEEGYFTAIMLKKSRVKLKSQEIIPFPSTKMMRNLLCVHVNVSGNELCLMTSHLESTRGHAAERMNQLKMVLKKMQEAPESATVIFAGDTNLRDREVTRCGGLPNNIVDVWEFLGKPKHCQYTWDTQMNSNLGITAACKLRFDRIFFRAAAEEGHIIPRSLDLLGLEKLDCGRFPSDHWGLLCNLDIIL
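Assay system: recombinant human TDP2 / Reagent: T5PNP substrate at 5 mM, a TopII-DNA adduct mimic / Measured by: epi absorbance from released p-nitrophenol / Evaluation: % inhibition relative to enzyme-containing and enzyme-free wells / Control set: enzyme-free and DMSO wells / Replicates: each compound tested once, singlicate / Schedule: enzyme reaction with compound for 2 h at 37 °C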
PAFAH2 inh – PAFAH2 (human) inhibition | Q99487 | 340,000 compounds, 0.99% hits | AID 492956 | recombinant PAFAH2, FP-rhodamine activity probe, fluorescence polarization | inhibition, % at 3.39 µM;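 active = inhibition above the mean over all tested compounds plus 3 SD, cut at about 30% in these data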;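 note: inhibitors block probe labeling of enzyme so polarization drops; 0% = enzyme with DMSO and 100% = wells lacking PAFAH2 protein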
Apaf-1 inh – blocks human Apaf-1 apoptosome activity. reconstituted apoptosome caspase-3 activity, DEVD-Rh110 fluorescence. AID 489030. O14727. inhibition, % at 20 µM. 330,000 compounds, 0.71% hits; active = inhibition of at least 40% at 20 µM;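 note: plate controls were DMSO wells for no effect and DEVD-CHO caspase inhibitor wells for full effect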
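System: reconstituted apoptosome with Apaf-1, cytochrome c, caspase-9, procaspase-3, dATP; Signal: Rh110 fluorescence intensity; Schedule: 30 min compound preincubation, 50 min activation, room temperature; Reagent: cytochrome c trigger plus (Z-DEVD)2-Rh110 caspase-3 substrate.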
PAFAH1B2 inh – blocks human PAF acetylhydrolase 1b catalytic subunit 2; inhibition, % at 3.39 µM; 340,000 compounds, 1.2% hits; recombinant PAFAH1B2, FP-rhodamine activity probe, fluorescence polarization; P68402;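 active = inhibition above the mean of all tested compounds plus 3 SD, cut at about 24% in these data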;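 note: 0% = enzyme with DMSO and 100% = wells lacking PAFAH1B2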
PAFAH2 FP conf – PAFAH2 (human) inhibition, confirmed; shares compounds with PAFAH2 inh; recombinant PAFAH2, FP-rhodamine activity probe, fluorescence polarization; inhibition, % at 3.39 µM; 2,300 compounds, 65% hits;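 active = mean inhibition over three repeats above a set limit taken from the earlier primary screen, cut at about 30% in these data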;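 note: inhibitor blocks binding of rhodamine activity probe so polarization falls; 0% = enzyme with DMSO and 100% = wells lacking PAFAH2 protein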
The depositor's hits bear a star. Most compounds without a hit are left out; they make up all but 2.3% or so of the library.

For O=C(NC1CCCCC1)C(c1ccncc1)N(C(=O)Cn1nnc(-c2cccs2)n1)C1CCCC1 (stereo unspecified) the results were PAFAH1B3 inh -4.0, TDP2 absorb 3.8, PAFAH2 inh 61.7*, Apaf-1 inh -5.6, PAFAH1B2 inh -1.4 and PAFAH2 FP conf 53.8*.
For COc1ccc2oc(C(=O)OCC(=O)Nc3ccccc3)c(C)c2c1 the results were PAFAH1B3 inh 7.5, TDP2 absorb -14.7, PAFAH2 inh 61.4*, Apaf-1 inh 3.6, PAFAH1B2 inh 0.4 and PAFAH2 FP conf 51.9*.
Screening O=C(NC1CCCCN(Cc2ccc(Cl)cc2)C1=O)c1cccc(F)c1 (stereo unspecified) returned TDP2 absorb -9.8.
Cc1nnc(SCC2=C(C(=O)O)N3C(=O)C(NC(=O)C(C)n4nc(C(F)(F)F)cc4C)C3SC2)s1 (stereo unspecified) was read as PAFAH1B3 inh 1.0, TDP2 absorb 3.5, PAFAH2 inh 3.8, Apaf-1 inh -0.3 and PAFAH1B2 inh 5.2.
`Cc1cc(C)cc(SCc2noc(C(=O)NCC3CCCO3)c2C(=O)O)c1` (stereo unspecified) gave PAFAH1B3 inh 9.2, TDP2 absorb 4.3, PAFAH2 inh 36.3*, Apaf-1 inh 0.9, PAFAH1B2 inh 7.2 and PAFAH2 FP conf 28.7.
For CCCCN1C[C@@H](COCc2ccccc2)Oc2cc(F)ccc2S1(=O)=O the results were TDP2 absorb 1.4.
Screening COc1cc(C[C@@H](CO)[C@H](CO)Cc2ccc(O)c(OC)c2)ccc1O returned Apaf-1 inh -6.7.
`O=S(=O)(NCc1ccccc1)c1ccc(Cl)cc1` gave PAFAH1B3 inh 6.2, TDP2 absorb -14.1, PAFAH2 inh 1.7, Apaf-1 inh 7.0 and PAFAH1B2 inh 21.3.
`Cc1ccc(S(=O)(=O)N(C)C)cc1NC(=O)COC(=O)c1ccc2c(c1)OCCO2` gave PAFAH1B3 inh 6.5, TDP2 absorb 10.0, PAFAH2 inh 64.1*, Apaf-1 inh 0.3, PAFAH1B2 inh 8.5 and PAFAH2 FP conf 64.2*.
Cn1cccc1C(=O)OCC(=O)Nc1cccc(S(=O)(=O)N2CCOCC2)c1 was read as PAFAH1B3 inh 5.0, TDP2 absorb -11.3, PAFAH2 inh 29.1, Apaf-1 inh -3.7 and PAFAH1B2 inh 1.8.
COc1cc(C(=O)OCC(=O)NC2CCCCC2)cc(OC)c1OC was read as PAFAH1B3 inh 6.9, TDP2 absorb -5.2, PAFAH2 inh 40.8*, Apaf-1 inh 7.3, PAFAH1B2 inh -0.2 and PAFAH2 FP conf 23.6.
For CC(C)(C)OC(=O)NCc1cc2c(cc1/C=C/S(=O)(=O)NC1CCCC1)OCO2 the results were TDP2 absorb 5.3.
For Cc1cc2ccccc2n1CCNC(=O)C1CCCC1 the results were PAFAH1B3 inh -0.4, TDP2 absorb -13.9, PAFAH2 inh -4.0, Apaf-1 inh 6.0 and PAFAH1B2 inh -1.8.
COC(=O)C[C@H]1CC[C@@H]2[C@@H](COc3ccc(NC(=O)Nc4cccc(C)c4)cc3C(=O)N2C)O1 was read as TDP2 absorb 1.6.
`COC(=O)[C@]12C[C@H](CC(=O)NCC3CCCCC3)C(=O)N(Cc3ccc4c(c3)OCO4)C1=C[C@H](C(C)C)O[C@@H]2C1CC1` gave TDP2 absorb -2.0.
`O=C(N/N=C/c1ccc(O)c(O)c1)N/N=C/c1ccc(O)c(O)c1` gave PAFAH1B3 inh 16.6, TDP2 absorb -6.7, PAFAH2 inh 30.6*, Apaf-1 inh 3.5, PAFAH1B2 inh 7.2 and PAFAH2 FP conf 14.8.
For COc1ccc(NC(=O)Nc2cccc3c2O[C@H](CN(C)C(=O)Nc2ccccc2)[C@@H](C)CN([C@H](C)CO)C3=O)cc1 the results were PAFAH1B3 inh 7.6, TDP2 absorb -2.5, PAFAH2 inh -2.3, Apaf-1 inh 9.6 and PAFAH1B2 inh 3.8.
`O=[N+]([O-])c1ccccc1S(=O)(=O)Nc1cccc(-c2ccc(N3CCCC3)nn2)c1` gave PAFAH1B3 inh 2.6, TDP2 absorb -4.0, PAFAH2 inh 108.7*, Apaf-1 inh 20.4, PAFAH1B2 inh 2.0 and PAFAH2 FP conf 4.3.
For Cc1oc2c(cc(NS(=O)(=O)c3ccc(Cl)cc3)c3ccccc32)c1C(=O)O the results were PAFAH1B3 inh 8.7, TDP2 absorb 11.2, PAFAH2 inh 10.7, Apaf-1 inh 7.9 and PAFAH1B2 inh 10.9.
For O=C(NC1CCC1)c1ccc(C#Cc2cccc(F)c2)nc1 the results were TDP2 absorb 3.4.
Screening O=C(NCc1ccccc1)c1cccc(COc2cc(Cl)ccc2Cl)c1 returned PAFAH1B3 inh 2.0, TDP2 absorb -1.6, PAFAH2 inh -15.4, Apaf-1 inh 13.3 and PAFAH1B2 inh 8.0.
For COc1cccc(/C=C/C(=O)OCC(=O)NC2CC2)c1 the results were PAFAH1B3 inh 9.2, TDP2 absorb -0.7, PAFAH2 inh 41.1*, Apaf-1 inh 2.2, PAFAH1B2 inh 0.6 and PAFAH2 FP conf 38.4*.
Screening COc1ccc(Cn2cc(COC(=O)NCCc3c[nH]c4ccccc34)nn2)cc1 returned TDP2 absorb 10.7.
`CCOC(=O)C/C(C)=N/NC(=O)CNc1cccc(Cl)c1C` gave PAFAH1B3 inh -1.0, TDP2 absorb -3.6, PAFAH2 inh 72.3*, Apaf-1 inh -8.2, PAFAH1B2 inh 3.0 and PAFAH2 FP conf 63.0*.
Screening O=C(COC(=O)C1CC1)Nc1ccc(Cl)cn1 returned PAFAH1B3 inh 0.8, TDP2 absorb 1.4, PAFAH2 inh 31.3*, Apaf-1 inh -10.6, PAFAH1B2 inh 4.8 and PAFAH2 FP conf 26.7.
Screening Cc1ccc(/C=C/C(=O)OCC(=O)NCc2cccs2)o1 returned PAFAH1B3 inh 4.6, TDP2 absorb -1.9, PAFAH2 inh 68.1*, Apaf-1 inh -5.6, PAFAH1B2 inh 1.9 and PAFAH2 FP conf 53.3*.
O=C(COC(=O)C1CC2C=CC1C2)Nc1cccc(S(=O)(=O)N2CCCCC2)c1 (stereo unspecified) was read as PAFAH1B3 inh -2.0, TDP2 absorb 2.7, PAFAH2 inh 53.4*, Apaf-1 inh 18.5, PAFAH1B2 inh 6.5 and PAFAH2 FP conf 41.1*.
Screening Cc1cc(C(=O)OCC(=O)NCc2ccc(Cl)cc2Cl)c(C)o1 returned PAFAH1B3 inh 9.9, TDP2 absorb -3.0, PAFAH2 inh 36.9*, Apaf-1 inh 0.4, PAFAH1B2 inh 6.9 and PAFAH2 FP conf 29.0.
O=C(O)/C(=C\c1ccccc1OC(F)F)c1ccc(-c2ccccc2)cc1 was read as PAFAH1B3 inh 2.6, TDP2 absorb -13.0, PAFAH2 inh 49.1*, Apaf-1 inh 8.5, PAFAH1B2 inh -4.3 and PAFAH2 FP conf 40.1*.
`C#CCNC(=O)C[C@H]1C[C@@]2(C(=O)OC)C(=C[C@H](C(C)(C)C)O[C@@H]2C)N(Cc2ccc3c(c2)OCO3)C1=O` gave TDP2 absorb 3.6.
Nc1[nH]c(C(=O)c2ccccc2)c(-c2ccc(O)cc2)c1C(=O)NCCc1c[nH]c2ccccc12 was read as TDP2 absorb -12.9.

Screening data deposited in PubChem BioAssay by several laboratories.
